# Reference: ChEMBL document CHEMBL4052624, “Metallo-β-lactamase inhibitors by bioisosteric replacement: Preparation, activity and binding” (Eur J Med Chem, 2017)
# Activity calls are given as the source filed them. No cut-off for these calls is given here.
# Experiments:
# [1] = biological target: Beta-lactamase VIM-2 (Pseudomonas aeruginosa, UniProt Q9K2N0); assay: Inhibition of Pseudomonas aeruginosa 301-5473 6His-tagged VIM-2 (V27 to E268 residues) expressed in Escherichia coli BL21 Star(DE3) pLysS using nitrocefin as substrate preincubated for 5 mins followed by substrate addition by spectrophotometric analysis
# How it was run: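 Purified VIM-2 and GIM-1 were each used at 10 nM in 50 mM HEPES pH 7.2 with ZnCl₂ and BSA. Each enzyme was preincubated with inhibitor at 25 °C for 5 min, using sixteen concentrations in a 2-fold series. Nitrocefin was then added and the absorbance rise at 482 nm was read. Initial velocities, measured in triplicate, were fitted to log[inhibitor] vs response curves to give IC50. Line 3 is the ratio of the two IC50s.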
# [2] = biological target: GIM-1 protein (Pseudomonas aeruginosa, UniProt Q704V1); assay: Inhibition of Pseudomonas aeruginosa 6His-tagged GIM-1 (Q19 to D250 residues) expressed in Escherichia coli BL21 Star(DE3) pLysS using nitrocefin as substrate preincubated for 5 mins followed by substrate addition by spectrophotometric analysis
# How it was run: (§1)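 His-tagged enzyme, TEV-cleaved, ~95% pure by SDS-PAGE. 10 nM enzyme with 16 inhibitor concentrations in a 2-fold series, in 50 mM HEPES pH 7.2 with ZnCl2 and BSA, preincubated 5 min at 25 °C. Then 100 µM substrate added: imipenem for NDM-1 read at 260 nm, nitrocefin for GIM-1 read at 482 nm. Initial rates in triplicate, fitted to a log[inhibitor] dose–response curve for IC50.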
# [3] = Inhibition of Klebsiella pneumoniae 6His-tagged NDM1 (G36 to R280 residues) expressed in Escherichia coli BL21 Star(DE3) pLysS using imipenem as substrate preincubated for 5 mins followed by substrate addition by spectrophotometric analysis; how it was run: as §1
# [4] = biological target: Beta-lactamase VIM-2 (Pseudomonas aeruginosa) (UniProt Q9K2N0); assay: Inhibition of Pseudomonas aeruginosa 301-5473 VIM-2 expressed in Escherichia coli SNO3 whole cells using nitrocefin as substrate at 250 uM preincubated for 20 mins followed by substrate addition measured every min up to 60 mins by spectrophotometric analysis relative to control
# How it was run: (§2)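 β-lactamase-negative E. coli SNO3 carrying blaVIM-2, blaGIM-1 or blaNDM-1 in pET26b(+). Hydrolysis of the reporter substrate followed as the initial slope over up to 60 min. Percent inhibition calculated from slopes relative to a no-inhibitor control; EDTA used as positive control.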
# [5] = biological target: GIM-1 protein (Pseudomonas aeruginosa) (UniProt Q704V1); assay: Inhibition of Pseudomonas aeruginosa GIM-1 expressed in Escherichia coli SNO3 whole cells using nitrocefin as substrate at 250 uM preincubated for 20 mins followed by substrate addition measured every min up to 60 mins by spectrophotometric analysis relative to control; how it was run: as §2
# [6] = tested on: Klebsiella pneumoniae; assay: Inhibition of Klebsiella pneumoniae NDM1 expressed in Escherichia coli SNO3 whole cells using imipenem as substrate at 250 uM preincubated for 20 mins followed by substrate addition measured every min up to 60 mins by spectrophotometric analysis relative to control; how it was run: as §2
# [7] = biological target: Beta-lactamase VIM-2 (Pseudomonas aeruginosa) (UniProt Q9K2N0); assay: Inhibition of VIM-2 in Pseudomonas aeruginosa K34-7 assessed as potentiation of meropenem-induced antimicrobial activity by measuring meropenem MIC at 125 uM after 20 hrs (reference value: 32 to 64 mg/L)
# [8] = tested on: Klebsiella pneumoniae; assay: Inhibition of NDM-1 in Klebsiella pneumoniae K66-45 assessed as potentiation of meropenem-induced antimicrobial activity by measuring meropenem MIC at 125 uM after 20 hrs (reference value: 32 to 64 mg/L)
# [9] = tested on: Pseudomonas aeruginosa; assay: Growth inhibition of Pseudomonas aeruginosa K34-7 after 20 hrs
# [10] = tested on: Klebsiella pneumoniae; assay: Growth inhibition of Klebsiella pneumoniae K66-45 after 20 hrs
# [11] = tested on: Escherichia coli; assay: Inhibition of VIM-29 in Escherichia coli 50639799 assessed as potentiation of meropenem-induced antimicrobial activity by measuring meropenem MIC at 125 uM after 20 hrs (reference value: 8 to 32 mg/L)
# [12] = tested on: Pseudomonas aeruginosa; assay: Selectivity ratio of IC50 for Pseudomonas aeruginosa 6His-tagged GIM-1 (Q19 to D250 residues) expressed in Escherichia coli BL21 Star(DE3) pLysS to IC50 for Pseudomonas aeruginosa 301-5473 6His-tagged VIM-2 (V27 to E268 residues) expressed in Escherichia coli BL21 Star(DE3) pLysS
# [13] = Selectivity ratio of IC50 for Pseudomonas aeruginosa 6His-tagged GIM-1 (Q19 to D250 residues) expressed in Escherichia coli BL21 Star(DE3) pLysS to IC50 for Klebsiella pneumoniae 6His-tagged NDM1 (G36 to R280 residues) expressed in Escherichia coli BL21 Star(DE3) pLysS
# [14] = tested on: Escherichia coli; assay: Growth inhibition of Escherichia coli 50639799 after 20 hrs
# Sequence of GIM-1 protein (Q704V1 whole entry, the tested form may be a part): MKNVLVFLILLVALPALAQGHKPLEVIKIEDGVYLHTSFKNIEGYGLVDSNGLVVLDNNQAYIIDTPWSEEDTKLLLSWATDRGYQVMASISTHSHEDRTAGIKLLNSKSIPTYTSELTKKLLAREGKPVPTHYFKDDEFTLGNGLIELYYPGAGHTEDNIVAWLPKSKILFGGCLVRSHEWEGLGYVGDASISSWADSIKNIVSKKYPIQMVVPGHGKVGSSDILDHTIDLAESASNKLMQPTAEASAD
# Sequence of GIM-1 protein (Pseudomonas aeruginosa) (Q704V1 as listed by the source): as the sequence (Q704V1 whole entry, the tested form may be a part) above
Compound,IC50 [1] [µM],IC50 ([2]; read-out: IC50) [µM],IC50 ([3]; read-out: IC50) [µM],inhibition [4],inhibition [5],inhibition [6],MIC [7] [µg/mL],MIC [8] [µg/mL],MIC [9] [µg/mL],MIC [10] [µg/mL],MIC [11] [µg/mL],Ratio IC50 [12],Ratio IC50 [13],MIC [14] [µg/mL],IC50 [2],IC50 [3]
O=P(O)(O)C(CS)CCc1ccccc1 (centres undefined),7.8,23,5.9,92%,37%,42%,32,32,> 500,> 500,4,2 to 4,2 to 4,–,–,–
c1ccc(CCCC(CSC2CCCCC2)c2nnn[nH]2)cc1 (centres undefined),5,36 to 162,10,73%,8%,inactive,–,–,–,–,–,–,–,–,–,–
CCOP(=O)(OCC)C(CCCc1ccccc1)CSC(C)=O (centres undefined),34,26,–,14%,21%,inactive,32,64,> 1000,> 1000,4 to 8,–,–,> 1000,–,–
SCC(CCCc1ccccc1)c1nnn[nH]1 (centres undefined),28,68,12,67%,25%,16%,–,–,–,–,–,–,–,–,–,–
CC(=O)SCC(CCc1ccccc1)P(=O)(O)O (centres undefined),2.3,12,2.9,94%,40%,39%,–,–,–,–,–,–,–,–,–,–
CCOP(=O)(OCC)C(CO)CCCc1ccccc1 (centres undefined),> 10,> 10,> 10,inactive,inactive,inactive,–,–,–,–,–,–,–,–,–,–
O=P(O)(O)C(CO)CCCc1ccccc1 (centres undefined),34,> 10,77,66%,16%,–,–,–,–,–,–,–,–,–,–,–
O=P(O)(O)C(CO)CCc1ccccc1 (centres undefined),27 to 35,99,59,61%,23%,3.75%,–,–,–,–,–,–,–,–,–,–
CCOP(=O)(OCC)C(CCCCc1ccccc1)CSC(C)=O (centres undefined),20,13,–,12%,25%,inactive,–,–,–,–,–,–,–,–,–,–
CCOP(=O)(OCC)C(CS)CCCCc1ccccc1 (centres undefined),1.67,–,–,–,–,–,–,–,–,–,–,–,–,–,Nd(Insoluble),Nd(Insoluble)
CCOP(=O)(OCC)C(CCc1ccccc1)CSC(C)=O (centres undefined),133,18,–,17%,25%,inactive,–,–,–,–,–,–,–,–,–,–
O=P(O)(O)C(CS)CCCc1ccccc1 (centres undefined),33.2,28,7.1,95%,46%,45%,32,32,1000,1000,1,–,–,> 1000,–,–
